Measurements published in ChEMBL document CHEMBL2321845, “Discovery of 4-Aryl-2-benzoyl-imidazoles as tubulin polymerization inhibitor with potent antiproliferative properties” (J Med Chem, 2013).
Active and inactive are the calls of the source. No cut-off for these calls is given here.

Tests used:
[1] = Resistance index, ratio of IC50 for human MDA-MB-435/LCC6 MDR1 cells to IC50 for human MDA-MB-435 cells; assay type: functional
PC-3 [2] = experiment: Cytotoxicity against human PC3 cells assessed as growth inhibition after 96 hrs by SRB assay; assay type: functional, cell-based; settings: PC-3, 96 h
Method in brief: (§1)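 Plated at 1000–5000 cells/well depending on growth rate and treated with graded compound concentrations for 96 h, three to five replicates. Cell number was measured by SRB: 10% TCA fixation, 0.4% SRB staining, absorbance at 540 nm. IC50 relative to untreated control came from a nonlinear regression fit.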

A-375 = experiment: Cytotoxicity against human A375 cells assessed as growth inhibition after 48 hrs by SRB assay; assay type: functional, cell-based; settings: A-375, 48 h
Method in brief: (§2)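 Melanoma cells from ATCC, grown in DMEM with 10% FBS at 37°C under 5% CO2. Seeded at 1000–5000 cells/well according to growth rate and exposed to a range of compound concentrations for 48 h, in three to five replicates. Cells were fixed with 10% TCA, stained with 0.4% SRB and read at 540 nm.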

MDA-MB-435 = experiment: Cytotoxicity against human MDA-MB-435 cells assessed as growth inhibition after 48 hrs by SRB assay; assay type: functional, cell-based; settings: MDA-MB-435, 48 h
[3] = Cytotoxicity against human WM164 cells assessed as growth inhibition after 48 hrs by SRB assay; assay type: functional, cell-based; settings: WM164, 48 h
Method in brief: as §2, with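 “nm. IC50 (50% growth inhibition versus untreated control) was taken from nonlinear regression of % survival against concentration.” for “nm.”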

PPC-1 = experiment: Cytotoxicity against human PPC1 cells assessed as growth inhibition after 96 hrs by SRB assay; assay type: functional, cell-based; settings: PPC-1, 96 h; method in brief: as §1
LNCaP = experiment: Cytotoxicity against human LNCAP cells assessed as growth inhibition after 96 hrs by SRB assay; assay type: functional, cell-based; method in brief: as §1
[4] = Cytotoxicity against human MDA-MB-435/LCC6MDR1 cells assessed as growth inhibition after 48 hrs by SRB assay; assay type: functional, cell-based, MDA-MB-435/LCC6 MDR1; settings: Homo sapiens, MDA-MB-435/LCC6 MDR1, 48 h
DU-145 = experiment: Cytotoxicity against human DU145 cells assessed as growth inhibition after 96 hrs by SRB assay; assay type: functional, cell-based; settings: Homo sapiens, DU-145, 96 h
Tubulin (Sus scrofa) = Tubulin (Sus scrofa) (UniProt P02554+P02550); experiment: Inhibition of pig brain tubulin polymerization measured every 1 min for 40 mins by microplate reader analysis
Tubulin (Sus scrofa), sequence (P02550 whole entry, looked up): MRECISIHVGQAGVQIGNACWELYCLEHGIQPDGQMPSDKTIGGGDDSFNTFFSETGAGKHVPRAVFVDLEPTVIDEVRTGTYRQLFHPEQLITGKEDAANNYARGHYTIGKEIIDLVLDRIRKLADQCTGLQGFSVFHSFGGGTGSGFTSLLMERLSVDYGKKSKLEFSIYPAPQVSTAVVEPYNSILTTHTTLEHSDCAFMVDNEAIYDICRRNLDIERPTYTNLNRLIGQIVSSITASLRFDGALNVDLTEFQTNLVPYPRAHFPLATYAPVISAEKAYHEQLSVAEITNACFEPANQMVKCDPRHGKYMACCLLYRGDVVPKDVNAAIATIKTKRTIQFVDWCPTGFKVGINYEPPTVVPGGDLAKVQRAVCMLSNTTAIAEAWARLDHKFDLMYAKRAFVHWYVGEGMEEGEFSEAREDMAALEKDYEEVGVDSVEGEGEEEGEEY
Tubulin (Sus scrofa), sequence (P02554 whole entry, looked up): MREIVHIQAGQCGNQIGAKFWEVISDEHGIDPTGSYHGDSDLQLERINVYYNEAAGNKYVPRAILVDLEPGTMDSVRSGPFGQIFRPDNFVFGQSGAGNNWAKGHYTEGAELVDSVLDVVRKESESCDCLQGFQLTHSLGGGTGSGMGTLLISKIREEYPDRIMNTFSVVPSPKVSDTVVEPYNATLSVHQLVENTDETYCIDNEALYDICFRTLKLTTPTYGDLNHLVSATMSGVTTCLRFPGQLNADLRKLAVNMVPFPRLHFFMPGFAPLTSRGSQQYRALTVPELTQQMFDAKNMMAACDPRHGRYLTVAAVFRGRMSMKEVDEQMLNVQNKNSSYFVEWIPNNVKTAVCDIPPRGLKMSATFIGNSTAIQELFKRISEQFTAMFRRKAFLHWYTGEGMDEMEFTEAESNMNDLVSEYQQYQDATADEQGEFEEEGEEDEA
Method in brief: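 Polymerization was followed with a fluorescence-enhanced tubulin polymerization assay kit.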

PC-3 [5] = experiment: Cell cycle arrest in human PC3 cells assessed as accumulation at G2/M phase after 24 hrs by propidium iodide staining based FACS analysis (reference value: 18%); assay type: functional
Bos taurus = organism: Bos taurus; experiment: Competitive binding affinity to bovine brain tubulin after 1 hr by mass spectrometry binding assay in presence of colchicine; assay type: tissue-based

Row | inhibition (Tubulin (Sus scrofa)) | Activity (Bos taurus) | SMILES | Ratio IC50 [1] | IC50 (PC-3 [2]) [nM] | IC50 (A-375) [nM] | IC50 (MDA-MB-435) [nM] | IC50 [3] [nM] | IC50 (PPC-1) [nM] | IC50 (LNCaP) [nM] | IC50 [4] [nM] | IC50 (DU-145) [nM] | Activity (PC-3 [5]) | Activity (PC-3 [5]; record 2)
1 | – | – | COc1cc(C(=O)c2nc(-c3ccc(C(F)(F)F)cc3)c[nH]2)cc(OC)c1OC | 0.8 | 93 | 123 | 120 | 143 | 74 | 47 | 175 | 210 | – | –
2 | Active | – | COc1cc(C(=O)c2nc(-c3ccccc3)cn2C)cc(OC)c1OC | – | 16 | 9 | 16 | 33 | 13 | – | 18 | 26 | Dose-dependent effect | <=70%
3 | Dose-dependent effect | inactive | CC[C@]1(O)C[C@@H]2CN(CCc3c([nH]c4ccccc34)[C@@](C(=O)OC)(c3cc4c(cc3OC)N(C)[C@H]3[C@@](O)(C(=O)OC)[C@H](OC(C)=O)[C@]5(CC)C=CCN6CC[C@]43[C@@H]65)C2)C1 | – | – | – | – | – | – | – | – | – | – | –
4 | – | – | COc1cc(C(=O)c2nc(-c3ccc(Br)cc3)c[nH]2)cc(OC)c1OC | – | 33 | 29 | 58 | 31 | – | 15 | 43 | 66 | Dose-dependent effect | <=70%
5 | Active | Active | COc1cc(C(=O)c2nc(-c3ccccc3)c[nH]2)cc(OC)c1OC | 0.5 | 14 | 9 | 24 | 14 | 13 | 6 | 11 | 22 | Dose-dependent effect | <=70%
6 | – | – | CCn1cc(-c2ccccc2)nc1C(=O)c1cc(OC)c(OC)c(OC)c1 | – | 25 | 28 | 26 | 16 | – | 29 | 33 | 66 | Dose-dependent effect | <=70%
7 | – | Active | COc1cc(C(=O)c2nc(-c3ccccc3)cn2-c2ccccn2)cc(OC)c1OC | – | – | 14 | 11 | 6 | 8 | 20 | 15 | 37 | – | –
